Assay results published in paper PMC5417336 (Journal of immunology (Baltimore, Md. : 1950), 2017).
In brackets after ≈: the same amount, converted by molar mass. Entries after “also recorded” stand apart in the source; their conditions may differ. Read-outs that look alike come from different tables or passages of the source.

Columns and labels:
compstatin/C3b binding = compstatin/C3b binding (Homo sapiens, UniProt P01024); assay: LE-SPR competition assay B23-TRX-4W9A; details: 500 μM compound, 500 nM B23-TRX-4W9A vs 5% DMSO
Outline: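 B23-labelled TRX-4W9A (500 nM) was co-injected with 500 μM test compound, 5% (v/v) DMSO vehicle, or 65 μM compstatin peptide (positive control) over oriented biotin-C3b (3,800 and 3,100 RU surfaces). Running buffer contained 5% DMSO, and competitor-only injections served for epigram calculation. Residual binding was the mean eRU over 10 s before injection stop, relative to DMSO control. Each compound was tested on at least two independent C3b surfaces.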

C5/C3b interaction = C5/C3b interaction (Homo sapiens, UniProt P01024); assay: LE-SPR competition assay B23-C5/C3b; type: binding
Outline: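 B23-C5 (250 nM) was co-injected over oriented biotin-C3b (4,460 RU) with competitor: unlabelled C5 (250 nM), TRX-4W9A (12 μM) or compstatin peptide (65 μM) in HBS-T. Runs with small molecules used buffer with 5% (v/v) DMSO. A parallel competitor-only injection served for epigram calculation. Residual binding was the mean eRU over 10 s before injection stop, relative to B23-C5 alone or DMSO vehicle. Each run was done 2–4 times.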

[1] = tested on: alternative pathway (AP) complement activation, MAC deposition; assay: AP-specific complement ELISA, MAC deposition; type: biochemical, human; details: 250 μM, 20% (v/v) serum
Outline: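 Wells coated overnight with 25 μg ml−1 Salmonella typhosa LPS in 100 mM carbonate pH 9.6, then blocked 1 h at 37°C with PBS/1% BSA/0.05% Tween-20. Test compound (250 μM final, 2.5% DMSO) is mixed with 20% (v/v) normal human serum in HEPES pH 7.5, gelatin, NaCl, 5 mM MgCl2, 5 mM EGTA. Incubated 1 h at 37°C. MAC detected with anti-C5b-9 aE11 (1/300). Signal expressed against mean vehicle as 100%.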

[2] = tested on: classical pathway (CP) complement activation, MAC deposition; assay: CP-specific complement ELISA, MAC deposition; type: biochemical, human
Outline: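 Plates carry 3 μg ml−1 human IgM, blocked with BSA/Tween-20. Test compound (250 μM, or 0–625 μM series; 2.5% DMSO) is mixed with 1% normal human serum in HEPES pH 7.3 buffer with 2 mM CaCl2, 0.5 mM MgCl2 and gelatin. Serum-titration arm: fixed 500 μM compound or DMSO vehicle, serum 0–4% (v/v). Incubated 1 h at 37°C. Read-out: anti-MAC aE11 (1/300). Normalised to vehicle mean as 100%.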

[3] = tested on: C3b deposition (classical pathway); assay: CP ELISA, C3b deposition; type: biochemical, human; details: concentrations up to 625 μM, 1% (v/v) serum
Outline: (§1)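 Wells coated overnight with 3 μg ml−1 human IgM in carbonate pH 9.6, then blocked with BSA/Tween-20 in PBS. Test compound (250 μM single concentration, or series up to 625 μM; 2.5% DMSO) is added to 1% (v/v) normal human serum in HEPES pH 7.3, gelatin, NaCl, 2 mM CaCl2, 0.5 mM MgCl2. Incubated 1 h at 37°C. Detection: anti-C3b WM1 or anti-C4b C4-1 (1/300). Normalised to mean vehicle as 100%.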

[4] = tested on: C4b deposition (classical pathway); assay: CP ELISA, C4b deposition; type: biochemical, human; details: concentrations up to 625 μM, 1% (v/v) serum
Outline: as §1

[5] = tested on: C5a production (C5 cleavage); assay: C5a capture ELISA of CP ELISA reactions; type: biochemical, human; details: fixed 500 μM cmp-5, serum 0–4% (v/v); DMSO control 1.55% (v/v)
Outline: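 Completed CP ELISA reactions (IgM-coated plates, CP buffer, 1 h at 37°C; fixed 500 μM test compound or DMSO vehicle, serum 0–4% (v/v)) were diluted 2-fold onto plates coated overnight at room temperature with 1 μg ml−1 anti-C5a neoepitope mAb. Incubation 1 h at RT with rocking. Detection used rabbit anti-human C5a (1/200, 1 h RT), then goat anti-rabbit-HRP (1/5000, 1 h) and TMB, read at 450 nm. Signals normalised to the mean vehicle control as 100%.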

[6] = Compound solubility in CP ELISA assay buffer; type: physicochemical; details: aqueous buffer
C3b [7] = target: T1, C3b (Homo sapiens, UniProt P01024); assay: Label-enhanced SPR; type: binding; details: read-out: KD for C3b, LE-SPR, B23-C5; 1:1 Langmuir kinetic model
Outline: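 C5 was dialysed into PBS pH 7.4 (2 h, RT), labelled 1 h in the dark with 5-fold molar excess NHS-B23 dye, then dialysed into HBS overnight at 4°C. A two-fold concentration series ran over oriented biotin-C3b (5,160 RU) at 10 μl min−1 with 1 min association and 1 min dissociation. An unlabelled injection at the top concentration weighted dip width and position to give epigrams (eRU). KD from a 1:1 Langmuir kinetic fit.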

C3b [8] = target: T1, C3b; type: binding; details: read-out: KD for C3b, conventional SPR, C5; 1:1 Langmuir kinetic model
Outline: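 Biotinylated C3b was captured on a NeutrAvidin-coupled sensor chip (6,560 RU surface for C5). Native C5 in HBST ran as a two-fold concentration series: 2 min injection, 3 min dissociation, 30 μl min−1, no regeneration. KD came from a 1:1 Langmuir kinetic fit of reference-corrected sensorgrams.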

[9] = target: T2, site-specifically biotinylated C3b (human, UniProt P01024 23-667; P01024 749-1663, site-specifically biotinylated with EZ-link Maleimide-PEG2-biotin); assay: AlphaScreen or HTRF
[10] = target: T2, site-specifically biotinylated C3b; assay: SPR
[11] = target: T2, site-specifically biotinylated C3b; assay: SPR; remark: listed apart in the source
[12] = target: T2, site-specifically biotinylated C3b; assay: SPR; remark: listed apart in the source

Cc1ccnn1-c1cccc(NC(=O)CC2OC(=O)c3ccccc32)c1 (stereo not shown) [cmp-5, N-(3-(5-methyl-1H-pyrazol-1-yl)phenyl)-2-(3-oxo-1,3-dihydroisobenzofuran-1-yl)acetamide]
effect on B23-TRX-4W9A-specific LE-SPR signal (C3b binding) (compstatin/C3b binding): reduction of specific C3b-binding; also recorded: modest ability to compete
effect on B23-C5/C3b interaction, small molecules (C5/C3b interaction; 500 μM compound, 250 nM B23-C5 vs 5% DMSO vehicle): did not affect; also recorded: failed to perturb
inhibition of the AP (MAC deposition) [1]: significant inhibition
MAC deposition relative to control response (AP ELISA) ([1]; n=5): 73 ± 4.6%
inhibition of MAC deposition in CP ELISA ([2]; 250 μM, 1% (v/v) serum): significant inhibition
MAC deposition relative to control response (CP ELISA) ([2]; 250 μM, 1% (v/v) serum, n=13): 59 ± 2.4%
EC50 of serum, MAC deposition ([2]; fixed 500 μM cmp-5, serum 0–4% (v/v), DMSO control 0.88% (v/v)): 1.43 % (v/v)
effect on C3b deposition, CP ELISA [3]: no effect
effect on C4b deposition, CP ELISA [4]: no effect
EC50 of serum, C5a production [5]: 2.04 % (v/v)
solubility [6]: ~600 µM (≈ 208 µg/mL)

B23-C5: C5 labeled with NHS-B23 dye
Kd (C3b [7]): 3200 nM

C5: complement component C5, purified protein (Complement Technologies)
Kd (C3b [8]): 350 nM
effect on B23-C5/C3b LE-SPR signal, protein/peptide competitors (C5/C3b interaction; 250 nM B23-C5, 250 nM unlabeled C5, 12 μM TRX-4W9A or 65 μM compstatin peptide): reduces the B23-C5 specific LE-SPR signal
reduction of specific binding of B23-C5 to C3b (C5/C3b interaction; 250 nM B23-C5, competitor 250 nM unlabeled C5 or 12 μM TRX-4W9A, HBS-T): ~50%

B1: untagged Ba(1–3) (domain or fragment, human, UniProt P00751 35-220, looked up)
chain: GSCSLEGVEIKGGSFRLLQEGQALEYVCPSGFYPYPVQTRTCRSTGSWSTLKTQDQKTVRKAECRAIHCPRPHDFENGEYWPRSPYYNVSDEISFHCYDGYTLRGSANRTCQVNGRWSGQTAICDNGAGYCSNPGIPIGTRKVGSQYRLEDSVTYHCSRGLTLRGSQRRTCQEGGSWSGTEPSCQD
Kd [9]: 4700 nM

B2: thioredoxin-compstatin fusion protein (TRX-4W9A) (designed binder)
chain: ENLYFQGGSGSGSGICVWQDWGAHRCT
Kd [10]: 770 nM

B3: B23 dye-labeled TRX-4W9A (designed binder)
chain: ENLYFQGGSGSGSGICVWQDWGAHRCT
modifications: labeled with the dye reagent Episentec NHS-B23 (5-fold molar excess)
Kd [11]: 790 nM
Kd [12]: 560 nM
